# Measurements gathered from unrelated publications.
# Each line is one published result; the experiments were not run side by side.
# Target: Interleukin-1 receptor-associated kinase 4 (IRAK4, Homo sapiens, UniProt Q9NWZ3)
# Residues used in one study (Q9NWZ3 1-460): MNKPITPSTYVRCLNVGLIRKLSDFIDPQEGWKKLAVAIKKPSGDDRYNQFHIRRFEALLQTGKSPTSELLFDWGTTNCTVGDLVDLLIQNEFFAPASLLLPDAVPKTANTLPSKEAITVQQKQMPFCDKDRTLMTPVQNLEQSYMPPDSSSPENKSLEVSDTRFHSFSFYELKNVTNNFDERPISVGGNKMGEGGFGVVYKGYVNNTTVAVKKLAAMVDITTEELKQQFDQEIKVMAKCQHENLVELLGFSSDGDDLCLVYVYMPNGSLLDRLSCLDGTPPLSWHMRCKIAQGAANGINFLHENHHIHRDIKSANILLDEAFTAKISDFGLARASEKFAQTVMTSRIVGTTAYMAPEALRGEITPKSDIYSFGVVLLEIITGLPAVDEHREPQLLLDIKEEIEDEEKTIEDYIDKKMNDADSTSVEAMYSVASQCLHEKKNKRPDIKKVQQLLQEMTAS
Structure (SMILES),assay,conditions,endpoint,value
C#Cc1cc(-c2cc(Nc3nc(N[C@@H](C)c4ccc(F)cn4)ncc3Cl)n[nH]2)ccc1C=O,"enzyme activity, inhibitor",0.2 µM,inhibition,10.1%
C=CC(=O)N1CCC[C@@H](n2nc(-c3ccc(Oc4ccccc4)cc3)c3c(N)ncnc32)C1,"enzyme activity, inhibitor",1 µM,inhibition,22%
C#Cc1cnc(Nc2ccc(CO)nc2)nc1Nc1ccccc1S(C)(=O)=NC#N (centres unmarked),"enzyme activity, inhibitor, radiometric",1 µM,remaining activity,0.79%
CC#CC(=O)N1CCC[C@H]1c1nc(-c2ccc(C(=O)Nc3ccccn3)cc2)c2c(N)nccn12,"enzyme activity, inhibitor",1 µM,inhibition,16%
CS(=O)(=O)c1ccccc1Nc1nc(Nc2ccnc(CO)c2)ncc1Cl,"enzyme activity, inhibitor, radiometric",1 µM,remaining activity,13.4%
Cc1cc(O)c(-c2ccc([C@@H](C)CN(C)C)cc2)c2c1[nH]c(=O)c1sccc12,"enzyme activity, inhibitor",0.1 µM,inhibition,1.9%
CCCCC(=O)Nc1ccc(-c2ccc3ncn(CCC)c(=O)c3c2)cn1,"binding, competition with immobilised ligand",0.5 µM,remaining binding,93%
CN1CCN(C(=O)c2ccc(NC(=O)Nc3ccc(N(C)c4ccnc(Nc5ccc(CS(C)(=O)=O)cc5)n4)cc3)cc2)CC1,binding,1 µM,remaining binding,52%
C1=C/COCc2cc(ccc2OCCN2CCCC2)Nc2nccc(n2)-c2cccc(c2)COC/1,cell-free assay,0.1 µM,remaining signal,56%
CS(=O)(=NC#N)c1ccccc1Nc1nc(Nc2ccc(CO)nc2)ncc1Cl (centres unmarked),"enzyme activity, inhibitor, radiometric",1 µM,remaining activity,3.01%
Cc1ccc(NC(=O)c2ccnc(C(F)(F)F)c2)cc1-c1cc(OCCO)nc(N2CCOCC2)c1,binding,1 µM,remaining binding,100%
